According to ChEMBL document CHEMBL3286319, “Hyafurones, hyapyrrolines, and hyapyrones: polyketides from Hyalangium minutum” (J Nat Prod, 2014):
In brackets after ≈: the same amount, converted by molar mass.

The compounds below were run on Candida albicans (assay: Antifungal activity against Candida albicans by serial dilution method). Conditions: not given.
Assay type: functional
Procedure, shortened: (§1)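 MIC by 1:1 serial dilution in 96-well microtiter plates. Yeasts and fungi were grown in MYC medium (1.0% glucose, 1.0% phytone peptone, 50 mM HEPES, pH 7.0).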

MIC [µg/mL] | SMILES
> 67 | CC1=C(CC(O)CC(O)/C=C/C=C/C(C)=C/C=C/C(C)C(O)C(C)CCc2ccccc2)OC(C)(O)C1=O (stereo not drawn)
> 67 | CC1=C(/C=C/CC(O)\C=C/C=C/C(C)=C/C=C/C(C)C(O)C(C)CCc2ccccc2)OC(C)(O)C1=O (stereo not drawn)
> 67 | CC1=C(CC(O)CC(O)\C=C/C=C/C(C)=C/C=C/C(C)C(O)C(C)CCc2ccccc2)[N+](C)(CCO)C(C)(O)C1=O (stereo not drawn)
> 67 | CC1=C(O)C(C)O/C(=C/CC(O)\C=C/C=C/C(C)=C/C=C/C(C)C(O)C(C)CCc2ccccc2)C1=O (stereo not drawn)

What follows are compounds tested on Mycolicibacterium phlei (assay: Antibacterial activity against Mycobacterium phlei by serial dilution method). Conditions: not given.
Assay type: functional

MIC [µg/mL] | SMILES
> 67 | CC1=C(CC(O)CC(O)/C=C/C=C/C(C)=C/C=C/C(C)C(O)C(C)CCc2ccccc2)OC(C)(O)C1=O (stereo not drawn)
> 67 | CC1=C(/C=C/CC(O)\C=C/C=C/C(C)=C/C=C/C(C)C(O)C(C)CCc2ccccc2)OC(C)(O)C1=O (stereo not drawn)
> 67 | CC1=C(CC(O)CC(O)\C=C/C=C/C(C)=C/C=C/C(C)C(O)C(C)CCc2ccccc2)[N+](C)(CCO)C(C)(O)C1=O (stereo not drawn)
> 67 | CC1=C(O)C(C)O/C(=C/CC(O)\C=C/C=C/C(C)=C/C=C/C(C)C(O)C(C)CCc2ccccc2)C1=O (stereo not drawn)

Each compound was assayed on Wickerhamomyces anomalus (assay: Antifungal activity against Pichia anomala by serial dilution method). Conditions: Hansenula anomala.
Assay type: functional
Procedure, shortened: as §1

MIC [µg/mL] | SMILES
> 67 | CC1=C(CC(O)CC(O)/C=C/C=C/C(C)=C/C=C/C(C)C(O)C(C)CCc2ccccc2)OC(C)(O)C1=O (stereo not drawn)
> 67 | CC1=C(/C=C/CC(O)\C=C/C=C/C(C)=C/C=C/C(C)C(O)C(C)CCc2ccccc2)OC(C)(O)C1=O (stereo not drawn)
> 67 | CC1=C(CC(O)CC(O)\C=C/C=C/C(C)=C/C=C/C(C)C(O)C(C)CCc2ccccc2)[N+](C)(CCO)C(C)(O)C1=O (stereo not drawn)
> 67 | CC1=C(O)C(C)O/C(=C/CC(O)\C=C/C=C/C(C)=C/C=C/C(C)C(O)C(C)CCc2ccccc2)C1=O (stereo not drawn)

These compounds were tested on Staphylococcus aureus (assay: Antibacterial activity against Staphylococcus aureus by serial dilution method). Conditions: not given.
Assay type: functional

MIC [µg/mL] | SMILES
> 67 | CC1=C(CC(O)CC(O)/C=C/C=C/C(C)=C/C=C/C(C)C(O)C(C)CCc2ccccc2)OC(C)(O)C1=O (stereo not drawn)
> 67 | CC1=C(/C=C/CC(O)\C=C/C=C/C(C)=C/C=C/C(C)C(O)C(C)CCc2ccccc2)OC(C)(O)C1=O (stereo not drawn)
> 67 | CC1=C(CC(O)CC(O)\C=C/C=C/C(C)=C/C=C/C(C)C(O)C(C)CCc2ccccc2)[N+](C)(CCO)C(C)(O)C1=O (stereo not drawn)
> 67 | CC1=C(O)C(C)O/C(=C/CC(O)\C=C/C=C/C(C)=C/C=C/C(C)C(O)C(C)CCc2ccccc2)C1=O (stereo not drawn)

These compounds were tested on Chromobacterium violaceum (assay: Antibacterial activity against Chromobacterium violaceum by serial dilution method). Conditions: not given.
Assay type: functional

MIC [µg/mL] | SMILES
> 67 | CC1=C(CC(O)CC(O)/C=C/C=C/C(C)=C/C=C/C(C)C(O)C(C)CCc2ccccc2)OC(C)(O)C1=O (stereo not drawn)
> 67 | CC1=C(/C=C/CC(O)\C=C/C=C/C(C)=C/C=C/C(C)C(O)C(C)CCc2ccccc2)OC(C)(O)C1=O (stereo not drawn)
> 67 | CC1=C(CC(O)CC(O)\C=C/C=C/C(C)=C/C=C/C(C)C(O)C(C)CCc2ccccc2)[N+](C)(CCO)C(C)(O)C1=O (stereo not drawn)
> 67 | CC1=C(O)C(C)O/C(=C/CC(O)\C=C/C=C/C(C)=C/C=C/C(C)C(O)C(C)CCc2ccccc2)C1=O (stereo not drawn)

These compounds were tested on Nocardia (assay: Antibacterial activity against Nocardia flava by serial dilution method). Conditions: not given.
Assay type: functional

MIC [µg/mL] | SMILES
> 67 | CC1=C(CC(O)CC(O)/C=C/C=C/C(C)=C/C=C/C(C)C(O)C(C)CCc2ccccc2)OC(C)(O)C1=O (stereo not drawn)
> 67 | CC1=C(O)C(C)O/C(=C/CC(O)\C=C/C=C/C(C)=C/C=C/C(C)C(O)C(C)CCc2ccccc2)C1=O (stereo not drawn)

Same assay, conditions: read-out: MIC

MIC [µg/mL] | SMILES
8.3 (≈ 16.4 µM) | CC1=C(/C=C/CC(O)\C=C/C=C/C(C)=C/C=C/C(C)C(O)C(C)CCc2ccccc2)OC(C)(O)C1=O (stereo not drawn)
> 67 | CC1=C(CC(O)CC(O)\C=C/C=C/C(C)=C/C=C/C(C)C(O)C(C)CCc2ccccc2)[N+](C)(CCO)C(C)(O)C1=O (stereo not drawn)

Each compound was assayed on Schizosaccharomyces pombe (assay: Antifungal activity against Schizosaccharomyces pombe by serial dilution method). Conditions: not given.
Assay type: functional
Procedure, shortened: as §1

MIC [µg/mL] | SMILES
> 67 | CC1=C(CC(O)CC(O)/C=C/C=C/C(C)=C/C=C/C(C)C(O)C(C)CCc2ccccc2)OC(C)(O)C1=O (stereo not drawn)
> 67 | CC1=C(/C=C/CC(O)\C=C/C=C/C(C)=C/C=C/C(C)C(O)C(C)CCc2ccccc2)OC(C)(O)C1=O (stereo not drawn)
> 67 | CC1=C(CC(O)CC(O)\C=C/C=C/C(C)=C/C=C/C(C)C(O)C(C)CCc2ccccc2)[N+](C)(CCO)C(C)(O)C1=O (stereo not drawn)
> 67 | CC1=C(O)C(C)O/C(=C/CC(O)\C=C/C=C/C(C)=C/C=C/C(C)C(O)C(C)CCc2ccccc2)C1=O (stereo not drawn)

The compounds below were run on Mucor hiemalis (assay: Antifungal activity against Mucor hiemalis by serial dilution method). Conditions: not given.
Assay type: functional
Procedure, shortened: as §1

MIC [µg/mL] | SMILES
> 67 | CC1=C(CC(O)CC(O)/C=C/C=C/C(C)=C/C=C/C(C)C(O)C(C)CCc2ccccc2)OC(C)(O)C1=O (stereo not drawn)
> 67 | CC1=C(/C=C/CC(O)\C=C/C=C/C(C)=C/C=C/C(C)C(O)C(C)CCc2ccccc2)OC(C)(O)C1=O (stereo not drawn)

Same assay, conditions: read-out: MIC

MIC [µg/mL] | SMILES
> 67 | CC1=C(CC(O)CC(O)\C=C/C=C/C(C)=C/C=C/C(C)C(O)C(C)CCc2ccccc2)[N+](C)(CCO)C(C)(O)C1=O (stereo not drawn)
≤ 67 | CC1=C(O)C(C)O/C(=C/CC(O)\C=C/C=C/C(C)=C/C=C/C(C)C(O)C(C)CCc2ccccc2)C1=O (stereo not drawn)

These compounds were tested on Micrococcus luteus (assay: Antibacterial activity against Micrococcus luteus by serial dilution method). Conditions: not given.
Assay type: functional

MIC [µg/mL] | SMILES
> 67 | CC1=C(CC(O)CC(O)/C=C/C=C/C(C)=C/C=C/C(C)C(O)C(C)CCc2ccccc2)OC(C)(O)C1=O (stereo not drawn)
> 67 | CC1=C(/C=C/CC(O)\C=C/C=C/C(C)=C/C=C/C(C)C(O)C(C)CCc2ccccc2)OC(C)(O)C1=O (stereo not drawn)
> 67 | CC1=C(CC(O)CC(O)\C=C/C=C/C(C)=C/C=C/C(C)C(O)C(C)CCc2ccccc2)[N+](C)(CCO)C(C)(O)C1=O (stereo not drawn)
> 67 | CC1=C(O)C(C)O/C(=C/CC(O)\C=C/C=C/C(C)=C/C=C/C(C)C(O)C(C)CCc2ccccc2)C1=O (stereo not drawn)

The compounds below were run on Pseudomonas aeruginosa (assay: Antibacterial activity against Pseudomonas aeruginosa by serial dilution method). Conditions: not given.
Assay type: functional

MIC [µg/mL] | SMILES
> 67 | CC1=C(CC(O)CC(O)/C=C/C=C/C(C)=C/C=C/C(C)C(O)C(C)CCc2ccccc2)OC(C)(O)C1=O (stereo not drawn)
> 67 | CC1=C(/C=C/CC(O)\C=C/C=C/C(C)=C/C=C/C(C)C(O)C(C)CCc2ccccc2)OC(C)(O)C1=O (stereo not drawn)
> 67 | CC1=C(CC(O)CC(O)\C=C/C=C/C(C)=C/C=C/C(C)C(O)C(C)CCc2ccccc2)[N+](C)(CCO)C(C)(O)C1=O (stereo not drawn)
> 67 | CC1=C(O)C(C)O/C(=C/CC(O)\C=C/C=C/C(C)=C/C=C/C(C)C(O)C(C)CCc2ccccc2)C1=O (stereo not drawn)

These compounds were tested on Escherichia coli (assay: Antibacterial activity against Escherichia coli TolC by serial dilution method). Conditions: not given.
Assay type: functional

MIC [µg/mL] | SMILES
> 67 | CC1=C(CC(O)CC(O)/C=C/C=C/C(C)=C/C=C/C(C)C(O)C(C)CCc2ccccc2)OC(C)(O)C1=O (stereo not drawn)
> 67 | CC1=C(/C=C/CC(O)\C=C/C=C/C(C)=C/C=C/C(C)C(O)C(C)CCc2ccccc2)OC(C)(O)C1=O (stereo not drawn)
> 67 | CC1=C(CC(O)CC(O)\C=C/C=C/C(C)=C/C=C/C(C)C(O)C(C)CCc2ccccc2)[N+](C)(CCO)C(C)(O)C1=O (stereo not drawn)
> 67 | CC1=C(O)C(C)O/C(=C/CC(O)\C=C/C=C/C(C)=C/C=C/C(C)C(O)C(C)CCc2ccccc2)C1=O (stereo not drawn)

The compounds below were run on Rhodotorula glutinis (assay: Antifungal activity against Rhodotorula glutinis by serial dilution method). Conditions: not given.
Assay type: functional
Procedure, shortened: as §1

MIC [µg/mL] | SMILES
> 67 | CC1=C(CC(O)CC(O)/C=C/C=C/C(C)=C/C=C/C(C)C(O)C(C)CCc2ccccc2)OC(C)(O)C1=O (stereo not drawn)
> 67 | CC1=C(/C=C/CC(O)\C=C/C=C/C(C)=C/C=C/C(C)C(O)C(C)CCc2ccccc2)OC(C)(O)C1=O (stereo not drawn)
> 67 | CC1=C(CC(O)CC(O)\C=C/C=C/C(C)=C/C=C/C(C)C(O)C(C)CCc2ccccc2)[N+](C)(CCO)C(C)(O)C1=O (stereo not drawn)
> 67 | CC1=C(O)C(C)O/C(=C/CC(O)\C=C/C=C/C(C)=C/C=C/C(C)C(O)C(C)CCc2ccccc2)C1=O (stereo not drawn)
